Most compounds without a hit are left out; they make up all but 3.6% or so of the library.
BB579 growth dn: growth inhibitors of yeast BB579 in restrictive medium, primary screen, yeast lifespan-shortening project, S. cerevisiae; OD615, 48 h; inhibition, % at 10 µM; 140,000 compounds, 0.51% hits;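 active = inhibition above a set limit, 3 SD over the mean compound inhibition, cut at about 44% in these data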
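test system = yeast BB579 (DeaD) | buffer or medium = restrictive CSMM-D medium | doses = single compound dose of 10 µM, 0.25% DMSO final | times = 4 h preincubation and 48 h exposure at 30 °C | technique = culture absorbance at 615 nm | benchmarks = amphotericin B 10 µg/mL, positive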
RAM network inh: inhibitors of the yeast RAM network, primary screen, dse1pr::URA3 reporter, 5-FOA selection | S. cerevisiae dse1pr::URA3 reporter, 5-FOA growth OD615, 2 d; analog-sensitive cbk1-as2 kinase mutant strain | inhibition, % at 50 µM | 190,000 compounds, 1.8% hits | AID 868, 2007;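 active = inhibition above a set limit, 3 SD over mean compound inhibition, cut at about 8.4% in these data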;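 note: 0% = DMSO-only wells with no growth and 100% = 10 µM 1-NA-PP1 full growth; inhibition rescues growth on 5-FOA so higher OD means more RAM inhibition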
Measles CPE: compounds protecting cells from measles virus cytopathic effect, primary screen, measles RdRp inhibitor project, single point, MLSMR library, absorbance | Measles virus-infected cells, CPE protection | protection (pct of control), % at 4 µM | 140,000 compounds, 1.5% hits | AID 841, 2007; in the data active = protection mostly above about 24%, no sharp cut-off; inactive = mostly below about 26%
Yeast lifespan up: compounds extending yeast replicative lifespan, primary screen, S. cerevisiae, OD615; S. cerevisiae growth with nicotinamide; deaD strain in restrictive glucose medium; 130,000 compounds, 0.68% hits; inhibition of the nicotinamide effect, % at 10 µM;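 active = inhibition above a set limit, placed 3 SD over the median of all compounds, cut at about 26% in these data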;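 note: 0% = nicotinamide-treated wells and 100% = cells grown without nicotinamide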
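assay system = DeaD-strain S. cerevisiae | measured by = absorbance at 615 nm | probe or stimulus = nicotinamide 1.5 mM | buffer or medium = CSMM-D glucose medium, restrictive | times = 48 h at 30 °C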
* = called active by the depositor.

For O=c1c(-c2nnc(SCc3ccc(Cl)c(Cl)c3)o2)cccn1Cc1ccccc1 the results were BB579 growth dn -68.5, RAM network inh 10.6*, Measles CPE 17.8 and Yeast lifespan up 12.9.
C=CCn1c(C)cc(C(=O)CSc2nnc(NC(C)C)s2)c1C was read as BB579 growth dn -54.0, RAM network inh 0.3, Measles CPE 7.7 and Yeast lifespan up -6.4.
Screening CCc1ccc(OCC(=O)NC(NC(=S)Nc2ccccc2OC)C(Cl)(Cl)Cl)cc1 (configuration not stated) returned BB579 growth dn -33.7, RAM network inh 5.0, Measles CPE 42.9* and Yeast lifespan up 16.8.
Screening COc1cc2nc3c4ccccc4n(CC#N)c3nc2cc1OC returned BB579 growth dn -18.1, RAM network inh 8.4*, Measles CPE 8.1 and Yeast lifespan up -14.6.
For COc1cc(/C=N/NC(=O)CN2CCOCC2)ccc1OCc1ccccc1 the results were BB579 growth dn -25.4, RAM network inh -1.3, Measles CPE 25.2 and Yeast lifespan up 0.5.
Screening CCSc1ccccc1C(=O)n1nnc2ccccc21 returned BB579 growth dn -49.8, RAM network inh 0.3, Measles CPE 4.0 and Yeast lifespan up 60.2*.
`CSCCC(NS(=O)(=O)c1ccc(Cl)cc1)C(=O)OCC(=O)c1c(C)[nH]c2ccccc12` (configuration not stated) gave BB579 growth dn -22.6, RAM network inh 10.0*, Measles CPE 11.9 and Yeast lifespan up 1.2.
Screening Cc1ccc(N/C(N)=N/c2nc(C)cc(N3CCCCC3)n2)c(C)c1 returned RAM network inh 0.0.
`O=C(Oc1ccccc1/C=C\C(=O)c1cc2ccccc2o1)c1cccc(F)c1` gave BB579 growth dn -12.4, RAM network inh 10.1*, Measles CPE 15.7 and Yeast lifespan up 0.0.
O=C(Cc1cscn1)c1ccc(O)cc1O was read as BB579 growth dn 9.8, RAM network inh -0.6, Measles CPE 36.2* and Yeast lifespan up -6.1.
For CC(=O)c1ccc(NC(=O)CN2CCN(c3ncccn3)CC2)cc1 the results were BB579 growth dn -51.9, RAM network inh 0.3, Measles CPE 77.6* and Yeast lifespan up -6.4.
For COc1cccc(OCCn2c(C)c(/C=N/n3cnnc3)c3ccccc32)c1 the results were BB579 growth dn -11.8, RAM network inh 5.8, Measles CPE 3.3 and Yeast lifespan up -2.7.
C/C(=N\NC(=O)C1(C)CC1(Br)Br)c1ccc(NC(=O)c2ccc(C)o2)cc1 (configuration not stated) was read as BB579 growth dn 9.5, RAM network inh 1.6, Measles CPE 5.3 and Yeast lifespan up -1.7.
Screening O=[N+]([O-])c1cc(C2Nc3cccc4cccc(c34)N2)ccc1Cl returned BB579 growth dn -34.5, RAM network inh 11.0*, Measles CPE 15.5 and Yeast lifespan up -0.8.
CC(C)N(CCNCc1nnc(-c2ccccc2)o1)C(C)C was read as RAM network inh -0.9.
Screening COC(=O)C(OC(=O)c1ccc(OC)cc1)C(=O)OC returned BB579 growth dn -11.8, RAM network inh 0.0 and Measles CPE 17.5.
Cc1cccc(OCc2nnc(SCC(=O)Nc3ncc(C)s3)o2)c1 was read as RAM network inh 0.1.
`CC(=O)Nc1ccc(NC2=Nc3ccccc3N3C2=Nc2c(c(C)nn2-c2ccccc2)C3c2ccccc2)cc1` (configuration not stated) gave BB579 growth dn -66.7, RAM network inh 9.4*, Measles CPE 3.4 and Yeast lifespan up -7.3.
CC(=O)c1cccc(NC(=O)c2ccc3c(Cl)c4c(nc3c2)CCCC4)c1 was read as BB579 growth dn -34.9, RAM network inh 3.6, Measles CPE 7.2 and Yeast lifespan up -1.2.
`COc1c2ccccc2c(OC)c2ccccc12` gave RAM network inh 4.3.
For CSc1ncc(Cl)c(C(=O)Nc2nnc(SC/C=C/c3ccccc3)s2)n1 the results were BB579 growth dn 11.2, RAM network inh 4.8, Measles CPE 50.8* and Yeast lifespan up -6.6.
Cc1cc(C(=O)OCC(N)=O)c(C)n1-c1ccccc1 was read as RAM network inh 1.5.
`CC(/C=C1\SC(=S)N(CCCC(=O)Nc2ccc(C(=O)O)cc2)C1=O)=C\c1ccccc1` gave BB579 growth dn -50.4, RAM network inh 7.0, Measles CPE 3.5 and Yeast lifespan up 9.6.
`CCCOC(=O)CSc1nc(N)c(C#N)c(-c2ccco2)c1C#N` gave BB579 growth dn -52.4, RAM network inh 9.3* and Measles CPE 2.3.

High-throughput results: PubChem BioAssay, several laboratories
